What was measured:
[1] = target: T1, Alpha-1B adrenergic receptor (Homo sapiens, UniProt P35368); experiment: Displacement of [3H]prazosin from human cloned Alpha-1B adrenergic receptor
T1 sequence (P35368 whole entry): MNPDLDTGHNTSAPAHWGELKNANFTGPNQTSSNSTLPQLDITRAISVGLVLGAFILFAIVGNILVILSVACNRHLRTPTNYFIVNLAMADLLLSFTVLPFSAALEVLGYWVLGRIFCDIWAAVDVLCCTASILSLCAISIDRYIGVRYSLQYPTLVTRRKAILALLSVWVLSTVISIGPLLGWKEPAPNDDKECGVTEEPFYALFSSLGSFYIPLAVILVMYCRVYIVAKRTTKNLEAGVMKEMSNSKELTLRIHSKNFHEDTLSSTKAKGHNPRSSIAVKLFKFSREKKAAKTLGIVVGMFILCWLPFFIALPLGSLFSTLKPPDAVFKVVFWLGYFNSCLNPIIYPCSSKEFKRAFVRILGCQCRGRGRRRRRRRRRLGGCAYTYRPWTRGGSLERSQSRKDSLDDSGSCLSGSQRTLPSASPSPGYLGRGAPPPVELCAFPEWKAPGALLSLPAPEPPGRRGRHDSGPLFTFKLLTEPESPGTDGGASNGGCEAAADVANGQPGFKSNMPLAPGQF
In short: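 CHO cells stably transfected with each human α1 subtype; 30 μg membrane protein in 50 mM Tris-HCl pH 7.4 with 0.1–0.4 nM [3H]prazosin, 30 min at 25 °C. Competitors 1 pM–10 μM. Nonspecific binding defined with 10 μM phentolamine. Filtration, scintillation counting. Ki by Cheng–Prusoff; 2–3 experiments in triplicate.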

[2] = target: T2, Adrenergic receptor alpha-2 (Rattus norvegicus, UniProt P22086+P19328+P22909); experiment: Displacement of [3H]rauwolscine from rat brain Alpha-2 adrenergic receptor
T2 sequence (P22086 whole entry): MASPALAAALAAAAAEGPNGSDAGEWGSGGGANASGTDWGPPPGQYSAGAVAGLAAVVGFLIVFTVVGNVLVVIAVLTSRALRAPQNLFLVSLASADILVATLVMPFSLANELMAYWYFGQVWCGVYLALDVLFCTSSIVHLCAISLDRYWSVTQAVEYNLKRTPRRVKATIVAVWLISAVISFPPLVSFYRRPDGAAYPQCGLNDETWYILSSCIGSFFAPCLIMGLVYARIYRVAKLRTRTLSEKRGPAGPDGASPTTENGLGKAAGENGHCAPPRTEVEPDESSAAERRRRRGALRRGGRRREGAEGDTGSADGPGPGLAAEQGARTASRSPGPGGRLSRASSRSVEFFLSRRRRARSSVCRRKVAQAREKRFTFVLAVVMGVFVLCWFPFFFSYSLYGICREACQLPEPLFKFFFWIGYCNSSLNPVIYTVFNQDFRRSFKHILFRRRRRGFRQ
T2 sequence (P19328 whole entry): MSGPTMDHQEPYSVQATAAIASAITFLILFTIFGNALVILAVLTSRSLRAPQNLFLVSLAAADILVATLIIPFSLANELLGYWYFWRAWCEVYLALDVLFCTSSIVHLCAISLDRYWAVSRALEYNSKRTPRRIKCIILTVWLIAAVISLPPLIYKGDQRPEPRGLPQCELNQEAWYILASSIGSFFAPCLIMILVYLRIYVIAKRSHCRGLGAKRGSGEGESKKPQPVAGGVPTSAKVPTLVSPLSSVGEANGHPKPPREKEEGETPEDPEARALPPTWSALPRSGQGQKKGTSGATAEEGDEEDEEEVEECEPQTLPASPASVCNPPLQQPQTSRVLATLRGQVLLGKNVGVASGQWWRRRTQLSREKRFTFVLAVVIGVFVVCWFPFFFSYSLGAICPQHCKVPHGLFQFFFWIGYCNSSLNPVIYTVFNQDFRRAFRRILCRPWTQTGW
T2 sequence (P22909 whole entry): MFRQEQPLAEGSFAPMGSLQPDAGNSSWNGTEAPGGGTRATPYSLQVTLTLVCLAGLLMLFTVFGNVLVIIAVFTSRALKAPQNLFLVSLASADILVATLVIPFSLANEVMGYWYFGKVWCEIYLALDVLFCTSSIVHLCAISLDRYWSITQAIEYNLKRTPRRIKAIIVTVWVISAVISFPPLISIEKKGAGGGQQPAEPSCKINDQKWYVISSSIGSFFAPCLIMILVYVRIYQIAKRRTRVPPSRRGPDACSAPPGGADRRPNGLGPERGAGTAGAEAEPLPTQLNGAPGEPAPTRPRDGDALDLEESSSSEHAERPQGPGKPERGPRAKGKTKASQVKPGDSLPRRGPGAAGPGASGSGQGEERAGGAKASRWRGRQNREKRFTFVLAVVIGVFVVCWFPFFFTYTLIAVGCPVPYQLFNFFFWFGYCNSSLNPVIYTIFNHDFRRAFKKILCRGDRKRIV
In short: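 Rat cerebral cortex membranes (male Sprague–Dawley) were washed in Tris-HCl pH 7.4 and resuspended with 10 μM pargiline and 0.1% ascorbic acid. They were incubated 30 min at 25 °C with 0.5–1.5 nM [3H]rauwolscine. Nonspecific binding was taken with 10 μM phentolamine. Filtration and scintillation counting followed, and Ki was obtained by Cheng–Prusoff.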

[3] = target: Serotonin 2 (5-HT2) receptor (Rattus norvegicus, UniProt P30994+P08909+P14842); experiment: Displacement of [3H]ketanserin from rat brain 5-hydroxytryptamine 2 receptor
In short: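 Rat cerebral cortex membranes (male Sprague–Dawley) in Tris-HCl pH 7.4 with 10 μM pargiline and 0.1% ascorbic acid were incubated 20 min at 37 °C with 0.7–1.3 nM [3H]ketanserin (5-HT2A). Nonspecific binding was defined by 2 μM ketanserin. Bound label was counted after filtration, and Ki was derived by Cheng–Prusoff.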

[4] = target: D(2) dopamine receptor (Rattus norvegicus, UniProt P61169); experiment: Displacement of [3H]spiperone from rat brain Dopamine receptor D2
In short: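 Striata from male Sprague–Dawley rats homogenized in Tris-HCl pH 7.4. Buffer held 10 μM pargiline, 0.1% ascorbic acid, 120 mM NaCl, 5 mM KCl, 2 mM CaCl2, 1 mM MgCl2. Incubated with 0.2–0.6 nM [3H]spiperone for 15 min at 37 °C. Nonspecific binding defined with 1 μM (+)-butaclamol. Filtration, scintillation counting. Ki by Cheng–Prusoff.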

[5] = target: T3, Alpha-1B adrenergic receptor (Rattus norvegicus) (UniProt P15823); experiment: Antagonism of Alpha-1B adrenergic receptor subtype (-)-phenylephrine-induced contraction of rat spleen; format: functional, tissue-based
T3 sequence (whole entry): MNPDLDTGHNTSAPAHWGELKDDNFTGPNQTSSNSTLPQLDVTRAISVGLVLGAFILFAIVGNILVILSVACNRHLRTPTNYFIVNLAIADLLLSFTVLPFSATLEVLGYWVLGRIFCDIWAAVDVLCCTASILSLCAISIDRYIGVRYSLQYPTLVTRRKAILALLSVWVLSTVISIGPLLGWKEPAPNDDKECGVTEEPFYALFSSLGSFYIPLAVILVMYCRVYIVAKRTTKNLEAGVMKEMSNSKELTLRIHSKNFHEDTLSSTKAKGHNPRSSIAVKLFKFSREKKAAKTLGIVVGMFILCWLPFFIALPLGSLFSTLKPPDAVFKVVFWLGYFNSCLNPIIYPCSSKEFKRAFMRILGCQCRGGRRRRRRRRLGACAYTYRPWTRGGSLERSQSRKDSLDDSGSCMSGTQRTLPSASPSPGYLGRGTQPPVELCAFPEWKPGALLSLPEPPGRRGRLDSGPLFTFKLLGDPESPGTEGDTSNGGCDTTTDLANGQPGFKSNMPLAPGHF
In short: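 Rat spleen, isometric cumulative (–)-phenylephrine curves at 30-min intervals; first discarded, second taken as control. Antagonist was equilibrated 30 min before the next curve.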

[6] = target: T4, 5-hydroxytryptamine receptor 1A (Homo sapiens) (UniProt P08908); conditions: HeLa
T4 sequence (whole entry): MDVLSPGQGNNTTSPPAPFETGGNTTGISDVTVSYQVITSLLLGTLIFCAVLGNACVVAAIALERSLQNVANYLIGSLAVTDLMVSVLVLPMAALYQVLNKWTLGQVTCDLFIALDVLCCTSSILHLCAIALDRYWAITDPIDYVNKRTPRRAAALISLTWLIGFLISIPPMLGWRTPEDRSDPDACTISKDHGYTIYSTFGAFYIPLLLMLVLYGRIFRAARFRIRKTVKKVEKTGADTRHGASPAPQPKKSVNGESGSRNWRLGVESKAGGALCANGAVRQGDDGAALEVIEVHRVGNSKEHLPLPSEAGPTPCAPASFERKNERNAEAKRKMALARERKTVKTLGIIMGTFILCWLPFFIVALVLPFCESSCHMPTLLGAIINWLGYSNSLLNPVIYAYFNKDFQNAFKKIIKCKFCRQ

[7] = target: T4, 5-hydroxytryptamine receptor 1A (Homo sapiens); conditions: HeLa; remark: listed apart in the source

Sequence of D(2) dopamine receptor (P61169 whole entry): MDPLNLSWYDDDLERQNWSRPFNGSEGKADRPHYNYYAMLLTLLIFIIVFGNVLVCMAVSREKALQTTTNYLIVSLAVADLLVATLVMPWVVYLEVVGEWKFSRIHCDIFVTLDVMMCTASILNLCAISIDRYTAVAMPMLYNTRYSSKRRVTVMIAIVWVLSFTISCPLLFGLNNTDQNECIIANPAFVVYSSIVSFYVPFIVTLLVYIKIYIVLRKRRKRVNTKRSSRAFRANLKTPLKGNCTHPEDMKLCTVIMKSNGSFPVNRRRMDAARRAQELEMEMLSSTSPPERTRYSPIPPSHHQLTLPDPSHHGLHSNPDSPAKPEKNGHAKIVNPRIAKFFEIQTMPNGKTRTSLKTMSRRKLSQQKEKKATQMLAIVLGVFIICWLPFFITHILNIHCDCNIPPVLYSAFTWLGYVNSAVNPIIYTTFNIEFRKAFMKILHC

SMILES	Log Ki [2]	Log Ki [3]	pD2 [7]	also measured
CCCN(CCC)C1CCc2cccc(O)c2C1 (stereo unspecified) [8-OH-DPAT]	-6.08	< -6	–	Ki [1]: > 1000 nM; Log Ki [4]: < -6
COc1ccccc1N1CCN(CCN2C(=O)CC3(CCCC3)CC2=O)CC1 [BMY-7378]	-5.93	-6.31	–	Ki [4]: 49 nM; pKb [5]: 7.55; pD2 [6]: 9.27
NCCc1c[nH]c2ccc(C(N)=O)cc12	–	–	8.45	–
NCCc1c[nH]c2ccc(O)cc12	–	–	7.3	–
